Measured values taken from ChEMBL document CHEMBL1122378, “Antiallergic agents. 2. N-(1H-tetrazol-5-yl)-6-phenyl-2-pyridinecarboxamides” (1983).

Experiments:
Type in all cases: functional
Rattus norvegicus [1] = experiment: Antiallergic activity against passive cutaneous anaphylaxis (PCA) in male Sprague-Dawley rats after 1.0 mg/kg oral administration
Procedure, shortened: (§1)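 IgE antiserum raised in male Sprague-Dawley rats (ca. 200 g) by immunization with Ascaris suum extract (2 then 0.2 mg protein), bled 2 weeks after the second dose. Recipients got 0.05 mL diluted antiserum intracutaneously on the back. Blued area (product of two diameters) was read at 30 min.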

Rattus norvegicus [2] = experiment: Inhibition of passive cutaneous anaphylaxis in male Sprague-Dawley rats following 0.3 mg/kg p.o. administration; Not significant.; conditions: route oral; procedure, shortened: as §1
Rattus norvegicus [3] = experiment: Inhibition of passive cutaneous anaphylaxis in male Sprague-Dawley rats following 1 mg/kg p.o. administration; Not significant.; conditions: route oral; procedure, shortened: as §1
Rattus norvegicus [4] = experiment: Antiallergic activity against passive cutaneous anaphylaxis (PCA) in male Sprague-Dawley rats after 3.0 mg/kg oral administration; procedure, shortened: as §1
Rattus norvegicus [5] = experiment: Inhibition of passive cutaneous anaphylaxis in male Sprague-Dawley rats following 10 mg/kg p.o. administration.; conditions: route oral; procedure, shortened: as §1
Rattus norvegicus [6] = experiment: Antiallergic activity against passive cutaneous anaphylaxis (PCA) in male Sprague-Dawley rats after 3.0 mg/kg oral administration;not statistically significant; procedure, shortened: as §1
Rattus norvegicus [7] = experiment: Antiallergic activity against passive cutaneous anaphylaxis (PCA) in male Sprague-Dawley rats after 0.3 mg/kg oral administration; procedure, shortened: as §1

| Compound | inhibition in vivo at 1 mg/kg (Rattus norvegicus [1]) [%] | inhibition in vivo at 0.3 mg/kg (Rattus norvegicus [2]) [%] | inhibition in vivo at 3 mg/kg (Rattus norvegicus [4]) [%] | also measured |
| --- | --- | --- | --- | --- |
| CNc1ccc(-c2cc(C)cc(C(=O)Nc3nn[nH]n3)n2)cc1 | 89 | 36 | – | – |
| COc1ccc(-c2cccc(C(=O)Nc3nn[nH]n3)n2)cc1 | – | 4 | 36 | inhibition in vivo at 1 mg/kg (Rattus norvegicus [3]): 12% |
| CC(C)c1ccc(-c2cc(Cl)cc(C(=O)Nc3nn[nH]n3)n2)cc1 | – | – | 68 | inhibition in vivo at 1 mg/kg (Rattus norvegicus [3]): 14%; inhibition in vivo at 10 mg/kg (Rattus norvegicus [5]): 90% |
| CCCOc1cc(C(=O)Nc2nn[nH]n2)nc(-c2ccc(N)cc2)c1 | 64 | 7 | 68 | – |
| CNc1ccc(-c2cc(OC)cc(C(=O)Nc3nn[nH]n3)n2)cc1 | – | – | 79 | inhibition in vivo at 1 mg/kg (Rattus norvegicus [3]): 35% |
| CCCc1cc(C(=O)Nc2nn[nH]n2)nc(-c2ccc(C)cc2)c1 | – | – | 50 | inhibition in vivo at 10 mg/kg (Rattus norvegicus [5]): 84% |
| CC(C)c1cc(C(=O)Nc2nn[nH]n2)nc(-c2ccc(N)cc2)c1 | – | 22 | – | inhibition in vivo at 1 mg/kg (Rattus norvegicus [3]): 29%; inhibition in vivo at 3 mg/kg (Rattus norvegicus [6]): 43% |
| CCCCc1ccc(-c2cc(CC)cc(C(=O)Nc3nn[nH]n3)n2)cc1 | – | – | 70 | inhibition in vivo at 1 mg/kg (Rattus norvegicus [3]): 20% |
| CCOc1cc(C(=O)Nc2nn[nH]n2)nc(-c2ccc(N)cc2)c1 | 52 | 19 | 62 | – |
| COc1cc(C(=O)Nc2nn[nH]n2)nc(-c2ccc(Cl)cc2)c1 | 0 | – | – | inhibition in vivo at 3 mg/kg (Rattus norvegicus [6]): 12%; inhibition in vivo at 10 mg/kg (Rattus norvegicus [5]): 55% |
| COc1ccc(-c2cc(Cl)cc(C(=O)Nc3nn[nH]n3)n2)cc1OC | – | – | – | inhibition in vivo at 1 mg/kg (Rattus norvegicus [3]): 15%; inhibition in vivo at 3 mg/kg (Rattus norvegicus [6]): 30% |
| CCCCc1ccc(-c2cc(Cl)cc(C(=O)Nc3nn[nH]n3)n2)cc1 | 0 | – | 83 | – |
| CNc1ccc(-c2cccc(C(=O)Nc3nn[nH]n3)n2)cc1 | – | 29 | – | inhibition in vivo at 1 mg/kg (Rattus norvegicus [3]): 71%; inhibition in vivo at 3 mg/kg (Rattus norvegicus [6]): 83% |
| Cc1ccc(-c2cccc(C(=O)Nc3nn[nH]n3)n2)cc1C | – | – | – | inhibition in vivo at 3 mg/kg (Rattus norvegicus [6]): 28%; inhibition in vivo at 10 mg/kg (Rattus norvegicus [5]): 39% |
| COc1cc(C(=O)Nc2nn[nH]n2)nc(-c2ccccc2)c1 | 62 | – | 97 | inhibition in vivo at 10 mg/kg (Rattus norvegicus [5]): 100% |
| CCCCc1cc(C(=O)Nc2nn[nH]n2)nc(-c2ccc(N)cc2)c1 | 81 | – | – | inhibition in vivo at 0.3 mg/kg (Rattus norvegicus [7]): 41% |
| CCCCc1cc(C(=O)Nc2nn[nH]n2)nc(-c2ccc(CC)cc2)c1 | – | – | – | inhibition in vivo at 1 mg/kg (Rattus norvegicus [3]): 19%; inhibition in vivo at 3 mg/kg (Rattus norvegicus [6]): 25% |
| COc1cc(C(=O)Nc2nn[nH]n2)nc(-c2ccc(C)c(C)c2)c1 | – | – | 82 | inhibition in vivo at 1 mg/kg (Rattus norvegicus [3]): 21% |
| COc1cc(C(=O)Nc2nn[nH]n2)nc(-c2ccc(N(C)C)cc2)c1 | 64 | – | 100 | inhibition in vivo at 0.3 mg/kg (Rattus norvegicus [7]): 29% |
| Cc1cc(C(=O)Nc2nn[nH]n2)nc(-c2ccccc2)c1 | – | – | 50 | inhibition in vivo at 1 mg/kg (Rattus norvegicus [3]): 23%; inhibition in vivo at 10 mg/kg (Rattus norvegicus [5]): 88% |
| Cc1ccc(-c2cc(Cl)cc(C(=O)Nc3nn[nH]n3)n2)cc1 | 86 | 10 | – | – |
| CCCc1ccc(-c2cc(C)cc(C(=O)Nc3nn[nH]n3)n2)cc1 | – | 19 | – | inhibition in vivo at 1 mg/kg (Rattus norvegicus [3]): 65% |
| Cc1cccc(-c2cc(C)cc(C(=O)Nc3nn[nH]n3)n2)c1 | 51 | – | 61 | – |
| CCCc1ccc(-c2cc(Cl)cc(C(=O)Nc3nn[nH]n3)n2)cc1 | 78 | – | – | inhibition in vivo at 0.3 mg/kg (Rattus norvegicus [7]): 42% |
| COc1ccccc1-c1cccc(C(=O)Nc2nn[nH]n2)n1 | – | – | – | inhibition in vivo at 10 mg/kg (Rattus norvegicus [5]): 0% |
| CCc1cc(C(=O)Nc2nn[nH]n2)nc(-c2ccccc2)c1 | – | – | 53 | inhibition in vivo at 10 mg/kg (Rattus norvegicus [5]): 85% |

| Compound | inhibition in vivo at 1 mg/kg (Rattus norvegicus [1]) [%] | inhibition in vivo at 0.3 mg/kg (Rattus norvegicus [2]) [%] | inhibition in vivo at 3 mg/kg (Rattus norvegicus [4]) [%] | also measured |
| --- | --- | --- | --- | --- |
| Nc1ccc(-c2cccc(C(=O)Nc3nn[nH]n3)n2)cc1 | 62 | 11 | 81 | – |
| Cc1cc(C(=O)Nc2nn[nH]n2)nc(-c2ccc(N(C)C)cc2)c1 | – | – | – | inhibition in vivo at 3 mg/kg (Rattus norvegicus [6]): 24% |
| Cc1cc(C(=O)Nc2nn[nH]n2)nc(-c2ccc(C(C)C)cc2)c1 | 34 | – | 100 | – |
| Cc1ccc(-c2cc(CC(C)C)cc(C(=O)Nc3nn[nH]n3)n2)cc1 | – | – | 52 | inhibition in vivo at 1 mg/kg (Rattus norvegicus [3]): 9% |
| CCCCc1ccc(-c2cc(OC)cc(C(=O)Nc3nn[nH]n3)n2)cc1 | – | – | 61 | inhibition in vivo at 1 mg/kg (Rattus norvegicus [3]): 29%; inhibition in vivo at 10 mg/kg (Rattus norvegicus [5]): 92% |
| COc1cccc(-c2cc(Cl)cc(C(=O)Nc3nn[nH]n3)n2)c1 | 51 | – | 95 | inhibition in vivo at 0.3 mg/kg (Rattus norvegicus [7]): 32% |
| COc1ccc(-c2cc(OC)cc(C(=O)Nc3nn[nH]n3)n2)cc1 | – | – | 60 | inhibition in vivo at 1 mg/kg (Rattus norvegicus [3]): 25% |
| CC(=O)Nc1ccc(-c2cc(C)cc(C(=O)Nc3nn[nH]n3)n2)cc1 | – | – | – | inhibition in vivo at 3 mg/kg (Rattus norvegicus [6]): 32% |
| O=C(Nc1nn[nH]n1)c1cc(Cl)cc(-c2ccccc2)n1 | 40 | – | – | – |
| CCOc1cc(C(=O)Nc2nn[nH]n2)nc(-c2ccc(C)cc2)c1 | 65 | 26 | – | – |
| Nc1ccc(-c2cc(Cl)cc(C(=O)Nc3nn[nH]n3)n2)cc1 | 100 | – | 100 | inhibition in vivo at 0.3 mg/kg (Rattus norvegicus [7]): 39% |
| COc1cccc(-c2cc(C)cc(C(=O)Nc3nn[nH]n3)n2)c1 | – | – | 65 | inhibition in vivo at 1 mg/kg (Rattus norvegicus [3]): 25% |
| COc1cc(C(=O)Nc2nn[nH]n2)nc(-c2ccc(C)cc2)c1 | 42 | 16 | – | – |
| COc1cc(C(=O)Nc2nn[nH]n2)nc(-c2ccc(C(C)C)cc2)c1 | 54 | 29 | – | – |
| CCc1ccc(-c2cc(OC)cc(C(=O)Nc3nn[nH]n3)n2)cc1 | 43 | – | – | inhibition in vivo at 0.3 mg/kg (Rattus norvegicus [7]): 23% |
| CCOc1cc(C(=O)Nc2nn[nH]n2)nc(-c2ccc(N(CC)CC)cc2)c1 | 66 | – | – | inhibition in vivo at 0.3 mg/kg (Rattus norvegicus [7]): 44% |
| COc1cc(C(=O)Nc2nn[nH]n2)nc(-c2cccc(Cl)c2)c1 | – | – | 34 | inhibition in vivo at 10 mg/kg (Rattus norvegicus [5]): 64% |
| CCN(CC)c1ccc(-c2cc(C)cc(C(=O)Nc3nn[nH]n3)n2)cc1 | – | 19 | – | – |
| COc1cc(C(=O)Nc2nn[nH]n2)nc(-c2ccc(NC(C)=O)cc2)c1 | 0 | – | – | inhibition in vivo at 3 mg/kg (Rattus norvegicus [6]): 27%; inhibition in vivo at 10 mg/kg (Rattus norvegicus [5]): 100% |
| CCc1cc(C(=O)Nc2nn[nH]n2)nc(-c2ccc(C)cc2)c1 | – | 33 | – | – |
| CCCCc1cc(C(=O)Nc2nn[nH]n2)nc(-c2ccccc2)c1 | 56 | – | 71 | inhibition in vivo at 10 mg/kg (Rattus norvegicus [5]): 100% |
| CCCc1ccc(-c2cc(OC)cc(C(=O)Nc3nn[nH]n3)n2)cc1 | 73 | 32 | 93 | – |
| COc1ccc(-c2cc(Cl)cc(C(=O)Nc3nn[nH]n3)n2)cc1 | 43 | – | 100 | inhibition in vivo at 0.3 mg/kg (Rattus norvegicus [7]): 40% |
| CCCCc1cc(C(=O)Nc2nn[nH]n2)nc(-c2cccc(C)c2)c1 | 36 | – | 82 | inhibition in vivo at 10 mg/kg (Rattus norvegicus [5]): 100% |
| Cc1ccc(-c2cccc(C(=O)Nc3nn[nH]n3)n2)cc1 | 67 | 21 | – | – |
